Published values collected from several papers.
Each line is one published result; the experiments were not run side by side.
Target: Mitogen-activated protein kinase 12 (MAPK12, Homo sapiens, UniProt P53778)
Sequence (P53778 1-367, as in one of the studies): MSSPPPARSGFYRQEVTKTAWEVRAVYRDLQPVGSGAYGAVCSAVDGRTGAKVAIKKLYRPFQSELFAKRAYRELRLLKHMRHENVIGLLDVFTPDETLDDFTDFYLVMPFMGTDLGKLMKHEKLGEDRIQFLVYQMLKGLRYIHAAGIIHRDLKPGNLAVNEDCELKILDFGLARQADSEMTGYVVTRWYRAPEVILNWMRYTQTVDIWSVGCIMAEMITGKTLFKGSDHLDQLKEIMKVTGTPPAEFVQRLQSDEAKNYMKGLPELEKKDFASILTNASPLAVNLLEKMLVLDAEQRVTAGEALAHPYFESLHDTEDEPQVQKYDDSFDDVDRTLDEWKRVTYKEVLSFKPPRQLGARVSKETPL

Compound | test | setting | quantity | result
CC(C)(C)c1nc(-c2cccc(NS(=O)(=O)c3c(F)cccc3F)c2F)c(-c2ccnc(N)n2)s1 | enzyme activity, inhibitor, radiometric | 1 µM | remaining activity | 102%
O=C(Nc1cnn(-c2csc(C(=O)NC3COC3)c2)c1)Nc1ccccc1Cl | enzyme activity, inhibitor | 5 µM | remaining activity | 99.4%
CCC(=O)N[C@H]1CC[C@@H](C(=O)N(C)c2ccc(-c3nc4ccccc4o3)cc2)C1 | cell-free assay, competition with immobilised ligand | 1 µM | remaining binding | 67%
CC(C)(O)[C@H]1CC[C@H](Nc2ccc3ncc(-c4cccc(C(F)(F)F)c4)n3n2)CC1 | enzyme activity, inhibitor | 1 µM | remaining activity | 93.8%
O=C1Nc2ccc(Cl)cc2C1=Cc1cc(Cl)c(O)c(Cl)c1 | cell-free assay | 0.5 µM | remaining signal | 90.5%
CC/C(=N\NC(=O)NCc1cccc(O)c1)c1ccc(O)c(C)c1O | enzyme activity, inhibitor | 0.1 µM | inhibition | -1.6%
COc1cc(Cl)c(C(=O)N[C@@H](CN[C@H]2CC[C@@H](N)CC2)Cc2ccc(C#N)cc2)cc1-c1ccc(CN[C@H](C)c2ccc(C)cc2)o1 | enzyme activity, inhibitor | 1 µM | remaining activity | 109%
Cc1cnc(NC2CCOCC2)nc1-n1cnc(C(=O)NC(CN)c2cc(F)cc(Cl)c2)c1 (stereo not shown) | enzyme activity, inhibitor, radiometric | 1 µM | remaining activity | 48%
O=C(Nc1cccnn1)N1CCC(=Cc2cccc(Oc3ccc(C(F)(F)F)cn3)c2)CC1 | cell-free assay, competition with immobilised ligand | 1 µM | remaining binding | 100%
Oc1cccc(-c2nc(N3CCOCC3)c3oc4ncccc4c3n2)c1 | cell-free assay | 0.5 µM | remaining signal | 93.4%
COc1cc2ncnc(Nc3ccc(Oc4ccccc4)cc3C)c2cc1OC | enzyme activity, inhibitor | 1 µM | inhibition | 4%
CCCOc1ccc(OC)c(F)c1C(=O)c1ccc(C(=O)N[C@@H]2CNC[C@H]2NC(=O)c2ccc3[nH]ncc3c2)cc1 | enzyme activity, inhibitor | 10 µM | remaining activity | 97%
Nc1nc(NC2CCCCC2)sc1C(=O)c1ccccc1 | enzyme activity, inhibitor | 10 µM | remaining activity | 71%
Cc1nccc(COC(=O)N2C[C@@H]3[C@@H](CNC(=O)c4ccc5[nH]nnc5c4)[C@@H]3C2)n1 | cell-free assay, competition with immobilised ligand | 1 µM | remaining binding | 79%
CCN(CC)CCNC(=O)c1c(C)[nH]c(/C=C2\C(=O)Nc3ccc(F)cc32)c1C | enzyme activity, inhibitor | 10 µM | inhibition | -3%
CS(=O)(=O)c1cc(C2(NC(=O)c3cncc4c3cnn4-c3ccc(F)cc3)CC2)ccn1 | cell-free assay, competition with immobilised ligand | 1 µM | remaining binding | 100%
Cc1ccc(C(=O)Nc2ccc(CN3CCN(C)CC3)c(C(F)(F)F)c2)cc1C#Cc1cnc2cccnn12 | enzyme activity, inhibitor | 23.5 nM | remaining activity | 70%
COc1cc(Nc2cnc(C#N)c(O[C@H](C)CN(C)C)n2)ncc1-c1cnn(C)c1 | enzyme activity, inhibitor, radiometric | 1 µM | remaining activity | 89%
C[C@H](c1ccc(F)cc1)N(Cc1cccc(C(=O)O)c1)C(=O)c1cnc2ccccc2c1 | cell-free assay, competition with immobilised ligand | 1 µM | remaining binding | 65%
Cc1sc(C(=O)NC2COC2)cc1-n1cc(NC(=O)Nc2c(F)cccc2Cl)cn1 | enzyme activity, inhibitor | 10 µM | remaining activity | 90.5%
Cc1ccc(NC(=O)c2ccc(C)c(C(F)(F)F)c2)cc1C#Cc1nn(C2CCC(O)CC2)c2ncnc(N)c12 (stereo not shown) | cell-free assay | 10 µM | remaining signal | 68%
N#CCCc1ccc2c(c1)-c1[nH]c3ccc([N+](=O)[O-])cc3c1CC(=O)N2 | cell-free assay | 0.5 µM | remaining signal | 98.9%
Nc1c(C(=O)NCc2ccc(C(=O)NCCCC3CCCCC3)cc2)cnn1-c1ccccc1 | cell-free assay, competition with immobilised ligand | 0.1 µM | remaining binding | 100%
Oc1cccc(-c2nc(N3CCOCC3)c3oc4ncccc4c3n2)c1 | enzyme activity, inhibitor | 10 µM | remaining activity | 76%
CCS(=O)(=O)c1cc2cc(C[C@](O)(CC(C)(C)c3ccc(F)cc3C(N)=O)C(F)(F)F)[nH]c2cn1 | cell-free assay, competition with immobilised ligand | 1 µM | remaining binding | 100%
FC(F)c1nc2ccccc2n1-c1nc(N2CCOCC2)nc(N2CCOCC2)n1 | enzyme activity, inhibitor | 10 µM | remaining activity | 92%
CN1CCN(c2cnc3c(C4CCN(C(=O)c5ccc(OC(F)(F)F)cc5N)CC4)ncnc3c2)CC1 | cell-free assay, competition with immobilised ligand | 1 µM | remaining binding | 83%
Cc1ccc(Nc2nccc(N(C)c3ccc4c(C)n(C)nc4c3)n2)cc1S(N)(=O)=O | enzyme activity, inhibitor | 0.3 µM | inhibition | -5%
